How the values were obtained:
[1] = biological target: T1, Peroxisome proliferator-activated receptor alpha (Homo sapiens) (UniProt Q07869); assay: Agonist activity at human PPARalpha ligand binding domain expressed in human Hep G2 cells co-transfected with Gal4-DBD by luciferase reporter gene assay relative to Wy 14,643; assay type: cell-based; conditions: HepG2
T1 sequence (whole entry): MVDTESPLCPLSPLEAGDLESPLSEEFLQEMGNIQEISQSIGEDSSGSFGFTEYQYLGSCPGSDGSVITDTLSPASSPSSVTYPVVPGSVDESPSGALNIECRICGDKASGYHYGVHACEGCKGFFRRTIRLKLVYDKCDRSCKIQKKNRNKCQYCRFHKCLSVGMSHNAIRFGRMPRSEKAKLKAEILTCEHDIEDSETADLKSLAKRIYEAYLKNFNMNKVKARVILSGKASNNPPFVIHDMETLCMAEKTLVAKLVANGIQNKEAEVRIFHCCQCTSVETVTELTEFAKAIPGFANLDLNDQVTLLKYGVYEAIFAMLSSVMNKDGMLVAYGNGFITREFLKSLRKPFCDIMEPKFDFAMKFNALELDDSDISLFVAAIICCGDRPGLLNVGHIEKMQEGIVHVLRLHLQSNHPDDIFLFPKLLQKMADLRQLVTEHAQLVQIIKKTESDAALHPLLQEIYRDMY
In short: (§1)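 HepG2 cells received the Gal4-receptor LBD construct (50 ng), pGal4UAS-luciferase (100 ng) and pCMVβ (300 ng) by calcium phosphate coprecipitation for 4 h. They were then treated in serum-free DMEM/F-12 with ligand or 0.1% ethanol for 20 h. Luciferase was normalized to β-galactosidase, and efficacy was expressed as percent of the Wy 14,643 maximum (100%). Values are mean ± SEM of 3–5 experiments in triplicate.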

[2] = biological target: T2, Peroxisome proliferator-activated receptor alpha (Mus musculus) (UniProt P23204); assay: Agonist activity at mouse PPARalpha ligand binding domain expressed in human Hep G2 cells co-transfected with Gal4-DBD by luciferase reporter gene assay relative to Wy 14,643; assay type: cell-based; conditions: HepG2; in short: as §1
T2 sequence (whole entry): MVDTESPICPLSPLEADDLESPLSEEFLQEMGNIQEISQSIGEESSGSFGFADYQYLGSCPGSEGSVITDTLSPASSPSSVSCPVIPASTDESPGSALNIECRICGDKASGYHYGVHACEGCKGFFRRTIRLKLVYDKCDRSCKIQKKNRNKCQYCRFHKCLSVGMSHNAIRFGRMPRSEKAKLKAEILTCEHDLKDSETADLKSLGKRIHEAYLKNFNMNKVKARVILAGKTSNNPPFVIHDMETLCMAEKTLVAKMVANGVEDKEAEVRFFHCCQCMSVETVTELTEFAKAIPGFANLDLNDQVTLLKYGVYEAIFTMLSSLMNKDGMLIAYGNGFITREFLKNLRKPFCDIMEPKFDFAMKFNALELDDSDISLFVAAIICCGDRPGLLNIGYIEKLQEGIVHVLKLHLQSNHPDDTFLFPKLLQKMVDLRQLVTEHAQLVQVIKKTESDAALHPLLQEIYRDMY

[3] = biological target: T3, Peroxisome proliferator-activated receptor alpha (Homo sapiens, UniProt Q07869); assay: Agonist activity at PPARalpha ligand binding domain expressed in human Hep G2 cells co-transfected with Gal4-DBD by luciferase reporter gene assay; assay type: cell-based, HepG2
T3 sequence (Q07869 whole entry): T1 sequence (whole entry)
In short: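 Gal4-LBD fusion vector (50 ng) was co-transfected with pGal4UAS-luciferase (100 ng) and pCMVβ β-galactosidase normalizer (300 ng) into HepG2 cells by calcium phosphate for 4 h. Cells were washed, then given serum-free DMEM/F-12 with ligand or 0.1% ethanol vehicle for 20 h. Luciferase was normalized to β-galactosidase. EC50 came from concentration-response curves, mean ± SEM of 3–5 independent experiments in triplicate.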

[4] = biological target: T1, Peroxisome proliferator-activated receptor alpha (Homo sapiens); assay: Agonist activity at PPARalpha ligand binding domain expressed in human Hep G2 cells co-transfected with Gal4-DBD by luciferase reporter gene assay relative to Wy 14,643; assay type: cell-based; conditions: HepG2; in short: as §1

Efficacy [1] | Efficacy [2] | EC50 [3] | Efficacy [4] | SMILES
100% | 100% | – | – | Cc1cccc(Nc2cc(Cl)nc(SCC(=O)O)n2)c1C
– | – | 150 nM | 83% | O=C(O)[C@H](Cc1ccccc1)Oc1ccc(CCc2ccccc2)cc1
– | – | 11 nM | 107% | O=C(O)[C@H](Cc1ccccc1)Oc1ccc(Cc2ccccc2)cc1
